The text below walks through data of ChEMBL document CHEMBL4196108, “5-Aroylindoles Act as Selective Histone Deacetylase 6 Inhibitors Ameliorating Alzheimer's Disease Phenotypes” (J Med Chem, 2018).

For assay [1], the target named is T1, Protein deacetylase HDAC6 (Mus musculus) (UniProt Q9Z2V5).
T1 sequence (whole entry): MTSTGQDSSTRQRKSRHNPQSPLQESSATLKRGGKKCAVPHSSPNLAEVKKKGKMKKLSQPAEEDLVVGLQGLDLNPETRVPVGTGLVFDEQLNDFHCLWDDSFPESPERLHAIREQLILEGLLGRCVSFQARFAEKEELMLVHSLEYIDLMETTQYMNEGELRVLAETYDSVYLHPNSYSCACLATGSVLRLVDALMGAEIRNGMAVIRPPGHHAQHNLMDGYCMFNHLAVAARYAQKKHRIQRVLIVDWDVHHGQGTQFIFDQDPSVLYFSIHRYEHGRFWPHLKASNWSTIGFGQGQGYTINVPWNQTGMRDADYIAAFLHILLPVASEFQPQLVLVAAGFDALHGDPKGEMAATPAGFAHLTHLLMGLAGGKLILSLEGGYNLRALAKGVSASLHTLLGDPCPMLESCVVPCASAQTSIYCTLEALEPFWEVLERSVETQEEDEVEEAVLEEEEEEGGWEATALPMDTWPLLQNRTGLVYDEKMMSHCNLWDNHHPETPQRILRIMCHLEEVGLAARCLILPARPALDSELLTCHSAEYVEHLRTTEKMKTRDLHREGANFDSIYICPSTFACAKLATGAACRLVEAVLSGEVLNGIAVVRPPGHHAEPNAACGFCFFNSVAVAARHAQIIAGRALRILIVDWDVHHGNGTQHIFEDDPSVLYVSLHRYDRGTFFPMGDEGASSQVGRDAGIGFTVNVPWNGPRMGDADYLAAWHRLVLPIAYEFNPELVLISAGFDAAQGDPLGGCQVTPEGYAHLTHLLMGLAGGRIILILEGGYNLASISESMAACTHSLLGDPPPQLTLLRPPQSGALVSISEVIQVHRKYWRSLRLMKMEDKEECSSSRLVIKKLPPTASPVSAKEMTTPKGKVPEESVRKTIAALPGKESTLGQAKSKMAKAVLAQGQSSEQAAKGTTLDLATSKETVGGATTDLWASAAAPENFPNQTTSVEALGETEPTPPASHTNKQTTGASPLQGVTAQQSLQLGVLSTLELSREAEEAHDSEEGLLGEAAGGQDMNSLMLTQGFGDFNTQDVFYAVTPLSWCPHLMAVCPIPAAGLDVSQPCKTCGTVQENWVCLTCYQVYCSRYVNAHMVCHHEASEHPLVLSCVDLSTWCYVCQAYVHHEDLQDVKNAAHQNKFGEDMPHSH
Nature of the assay: Inhibition of HDAC6 in mouse Neuro-2a cells transfected with pCAX FLAG APP and pRK5-EGFP-Tau P301L plasmids assessed as inhibition of Tau P301L mutant phosphorylation at Ser404 residue at 1 uM after 24 hrs by Western blot analysis. It is filed as cell-based. A digest of the protocol:
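SH-SY5Y or Neuro-2a cells cotransfected 24 h with pCAX APP695 and pRK5-EGFP-Tau P301L, then treated 24 h at 1 µM. 20 µg lysate protein immunoblotted for APP and phospho-tau Ser396/Ser404. Mean ± STD of three independent experiments; Student's t-test.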
(A western blot detects proteins with antibodies after separation by electrophoresis.)

For assay [2], the target named is T2, Protein deacetylase HDAC6 (Homo sapiens) (UniProt Q9UBN7).
T2 sequence (whole entry): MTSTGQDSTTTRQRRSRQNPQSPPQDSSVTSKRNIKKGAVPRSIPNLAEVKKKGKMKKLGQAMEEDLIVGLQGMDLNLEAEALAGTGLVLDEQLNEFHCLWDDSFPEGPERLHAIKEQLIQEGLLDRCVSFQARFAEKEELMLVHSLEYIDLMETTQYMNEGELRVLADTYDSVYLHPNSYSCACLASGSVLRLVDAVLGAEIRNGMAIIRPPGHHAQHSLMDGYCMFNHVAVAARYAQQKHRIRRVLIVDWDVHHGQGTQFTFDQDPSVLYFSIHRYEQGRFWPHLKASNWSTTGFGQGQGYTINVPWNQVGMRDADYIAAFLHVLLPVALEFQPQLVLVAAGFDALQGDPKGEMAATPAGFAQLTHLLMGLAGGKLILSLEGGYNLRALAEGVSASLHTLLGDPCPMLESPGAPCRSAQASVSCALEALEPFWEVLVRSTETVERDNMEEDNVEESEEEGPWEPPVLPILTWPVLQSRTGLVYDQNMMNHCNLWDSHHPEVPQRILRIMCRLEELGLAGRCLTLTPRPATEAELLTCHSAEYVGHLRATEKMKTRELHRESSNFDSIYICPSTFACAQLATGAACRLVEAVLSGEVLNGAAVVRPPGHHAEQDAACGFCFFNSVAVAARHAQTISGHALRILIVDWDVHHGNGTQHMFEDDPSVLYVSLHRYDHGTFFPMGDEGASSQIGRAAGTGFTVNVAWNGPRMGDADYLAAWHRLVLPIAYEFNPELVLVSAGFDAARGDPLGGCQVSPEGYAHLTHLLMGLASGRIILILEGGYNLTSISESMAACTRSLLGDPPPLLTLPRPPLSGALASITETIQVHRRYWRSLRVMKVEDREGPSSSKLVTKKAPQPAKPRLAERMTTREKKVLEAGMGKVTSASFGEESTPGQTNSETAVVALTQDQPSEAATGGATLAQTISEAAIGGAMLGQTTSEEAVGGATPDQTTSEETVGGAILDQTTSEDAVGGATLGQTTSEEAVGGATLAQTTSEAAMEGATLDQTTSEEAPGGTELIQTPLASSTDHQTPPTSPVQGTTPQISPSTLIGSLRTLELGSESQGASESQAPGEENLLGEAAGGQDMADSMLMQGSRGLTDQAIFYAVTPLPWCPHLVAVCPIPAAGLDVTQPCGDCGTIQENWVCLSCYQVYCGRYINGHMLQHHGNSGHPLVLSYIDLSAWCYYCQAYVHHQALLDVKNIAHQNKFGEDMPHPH
Nature of the assay: Inhibition of HDAC6 in human SH-SY5Y cells transfected with pCAX FLAG APP and pRK5-EGFP-Tau P301L plasmids assessed as suppression of phosphorylated tau P301L mutant-induced apoptosis by measuring accumulation at sub-G1 phase at 1 uM after 24 hrs by propidium iodide staining-based flow cytometry (reference value: 22.01%). More on the design: scale not given: the % may be the effect or the level left. In kind it is cell-based.

Another assay relates to Mus musculus. Nature of the assay: In vivo inhibition of HDAC6 in 3xTg-AD transgenic mouse brain hippocampal CA1 region assessed as downregulation of […] expression of beta-amyloid at 50 mg/kg, po administered daily for 3 months by Western blot analysis. In kind it is functional, organism-based.
Assay [3] has as its target T2, Protein deacetylase HDAC6 (Homo sapiens). Put plainly: Inhibition of HDAC6 in human SH-SY5Y cells transfected with pCAX FLAG APP and pRK5-EGFP-Tau P301L plasmids assessed as increase in HSP90 acetylation at 1 uM after 24 hrs by coimmunoprecipitation analysis. It is filed as cell-based. In outline:
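SH-SY5Y and Neuro-2a cells cotransfected 24 h with APP695/Tau P301L plasmids, treated 24 h at 1 µM (ACY-1215 reference). 30 µg lysate immunoprecipitated overnight at 4 °C with anti-HDAC6 or anti-acetyl-lysine antibodies plus protein A/G beads, run on 8% SDS-PAGE, probed for Hsp90; Hsp70 by immunoblot. Three independent experiments.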

The source made the active and inactive calls. The calls are words filed in the database; no cut-off is given here.

Turning to `COc1ccc(C(=O)c2ccc3c(ccn3Cc3ccc(C(=O)NO)cc3)c2)cc1`, the inhibition entry (in assay [1]; in the assay with Mus musculus; in assay [3]) was “Active” throughout. In addition, the Activity in assay [2] is 11.5%.
